{"data": "Results gathered from unrelated publications", "target": "Cyclin-G-associated kinase (GAK, Homo sapiens, UniProt O14976)", "One construct used (O14976 1-1311)": "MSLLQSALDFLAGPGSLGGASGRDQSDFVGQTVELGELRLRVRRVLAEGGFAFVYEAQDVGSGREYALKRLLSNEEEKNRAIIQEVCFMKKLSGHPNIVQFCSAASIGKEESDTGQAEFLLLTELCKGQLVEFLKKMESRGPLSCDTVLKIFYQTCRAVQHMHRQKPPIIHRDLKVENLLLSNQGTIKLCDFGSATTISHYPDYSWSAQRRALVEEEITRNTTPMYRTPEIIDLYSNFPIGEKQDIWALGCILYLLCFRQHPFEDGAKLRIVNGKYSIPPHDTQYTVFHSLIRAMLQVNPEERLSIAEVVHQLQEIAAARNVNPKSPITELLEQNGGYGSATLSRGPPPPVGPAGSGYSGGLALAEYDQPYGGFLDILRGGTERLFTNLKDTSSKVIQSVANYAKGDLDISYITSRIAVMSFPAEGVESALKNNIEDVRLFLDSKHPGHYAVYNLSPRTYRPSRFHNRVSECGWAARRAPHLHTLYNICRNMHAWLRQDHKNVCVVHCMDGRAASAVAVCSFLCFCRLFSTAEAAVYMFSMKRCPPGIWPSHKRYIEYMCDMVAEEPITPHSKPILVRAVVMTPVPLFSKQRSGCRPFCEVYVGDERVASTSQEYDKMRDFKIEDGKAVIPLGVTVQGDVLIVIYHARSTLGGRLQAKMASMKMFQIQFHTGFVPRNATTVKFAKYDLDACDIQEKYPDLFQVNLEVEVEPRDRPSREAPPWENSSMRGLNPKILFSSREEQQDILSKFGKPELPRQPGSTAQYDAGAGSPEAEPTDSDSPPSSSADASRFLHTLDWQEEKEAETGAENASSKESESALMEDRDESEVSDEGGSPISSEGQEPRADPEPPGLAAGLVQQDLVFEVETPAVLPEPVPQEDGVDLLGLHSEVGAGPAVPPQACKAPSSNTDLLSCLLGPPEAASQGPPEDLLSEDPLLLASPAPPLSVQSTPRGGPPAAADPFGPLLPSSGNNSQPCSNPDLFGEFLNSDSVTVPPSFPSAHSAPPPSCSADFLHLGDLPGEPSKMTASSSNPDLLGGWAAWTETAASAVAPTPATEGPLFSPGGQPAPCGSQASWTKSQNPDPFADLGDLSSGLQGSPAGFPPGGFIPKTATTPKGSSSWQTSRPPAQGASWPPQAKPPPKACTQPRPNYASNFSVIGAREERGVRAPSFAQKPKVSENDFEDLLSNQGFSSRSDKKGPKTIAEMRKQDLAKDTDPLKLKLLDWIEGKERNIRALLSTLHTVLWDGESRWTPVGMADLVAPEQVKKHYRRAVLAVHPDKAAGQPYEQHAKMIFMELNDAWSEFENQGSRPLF", "note": "Compare with care: the assays were run in different laboratories."}
{"assay": "binding, competition with immobilised ligand", "setting": "1 µM", "quantity": "remaining binding", "result": "95%", "Compound": "Cc1ccc(NC(=O)c2ccnc(C(F)(F)F)c2)cc1-c1cc(OCCO)nc(N2CCOCC2)c1"}
{"assay": "enzyme activity, inhibitor", "setting": "1 µM", "quantity": "inhibition", "result": "20%", "Compound": "C=CC(=O)N1CCC([C@@H]2CCNc3c(C(N)=O)c(-c4ccc(Oc5ccccc5)cc4)nn32)CC1"}
{"assay": "enzyme activity, inhibitor", "setting": "1 µM", "quantity": "activity vs control", "result": "101%", "Compound": "CC(C)S(=O)(=O)c1ccc2nccc(Nc3ccc4sc(C5CCCC5)nc4c3)c2c1"}
{"assay": "binding, competition with immobilised ligand", "setting": "0.5 µM", "quantity": "remaining binding", "result": "100%", "Compound": "CCCCC(=O)Nc1ccc(-c2ccc3ncn(CCC)c(=O)c3c2)cn1"}
{"assay": "binding", "setting": "0.1 µM", "quantity": "remaining binding", "result": "31%", "Compound": "C1=C/COCc2cc(ccc2OCCN2CCCC2)Nc2nccc(n2)-c2cccc(c2)COC/1"}
{"assay": "enzyme activity, inhibitor", "setting": "0.1 µM", "quantity": "inhibition", "result": "0.133%", "Compound": "Cc1cc(O)c(-c2ccc([C@@H](C)CN(C)C)cc2)c2c1[nH]c(=O)c1sccc12"}
{"assay": "enzyme activity, inhibitor", "setting": "0.2 µM", "quantity": "inhibition", "result": "18.7%", "Compound": "C#Cc1cc(-c2cc(Nc3nc(N[C@@H](C)c4ccc(F)cn4)ncc3Cl)n[nH]2)ccc1C=O"}
{"assay": "enzyme activity, inhibitor", "setting": "1 µM", "quantity": "inhibition", "result": "74%", "Compound": "CO[C@@H]1[C@H](N(C)C(=O)c2ccccc2)C[C@H]2O[C@]1(C)n1c3ccccc3c3c4c(c5c6ccccc6n2c5c31)C(=O)NC4"}
{"assay": "binding, competition with immobilised ligand", "setting": "1 µM", "quantity": "remaining binding", "result": "18%", "Compound": "CN1CCN(C(=O)c2ccc(NC(=O)Nc3ccc(N(C)c4ccnc(Nc5ccc(CS(C)(=O)=O)cc5)n4)cc3)cc2)CC1"}
